Test: Toxicity liver stage against HepG2, at 10uM
Type: cell-based
Set-up: test concentration 10 uM, cell line HepG2-A16-CD81EGFP
Conditions: human, HepG2-A16-CD81EGFP cells; read-out: INHIBITION
How it was run: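 Uninfected HepG2-A16-CD81EGFP cells, 3 × 10^3 per well, 1536-well, plated on prespotted compound at 10 μM final, parasite-free screening media added to match infected plates; puromycin 10 μM positive, DMSO 0.5% negative; run in parallel with 48 h PbLuc assay at 37 °C, 5% CO2; viability by CellTiter-Glo luminescence, normalized to controls.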

O=C(NCc1ccc(F)cc1F)C(c1cccnc1)N1CCOCC1 (centres undefined)
cytotoxicity at 10 µM: -4.89%

c1cc2c(cc1CSCc1noc(C3CC3)n1)OCCO2
cytotoxicity at 10 µM: 10.4%

CC(C)c1noc(CCC(=O)NC2CCS(=O)(=O)C2)n1 (centres undefined)
cytotoxicity at 10 µM: -15.6%

O=C(c1cc(C2CC2)on1)N1CCCC(n2cccn2)C1 (centres undefined)
cytotoxicity at 10 µM: -4.04%

COc1cccc(OC)c1C(=O)NCC(c1cccn1C)N1CCCC1 (centres undefined)
cytotoxicity at 10 µM: 6.89%

Cc1cc(C)n(C2CCCN(C(=O)c3c(C)noc3C)C2)n1 (centres undefined)
cytotoxicity at 10 µM: -6.41%

CN1CC2(CCN(C(=O)c3ccc(-n4cnnc4)cc3Cl)CC2)OC1=O
cytotoxicity at 10 µM: 4.03%

O=C(CN1CCS(=O)(=O)CC1)Nc1ccc(N2CCCC2)nc1
cytotoxicity at 10 µM: 10.3%

Cn1nc(C(=O)N2CCCC2)c(F)c1NC(=O)Cc1ccccc1
cytotoxicity at 10 µM: 1.41%

COc1cc(C)c(C2CC(=O)NCc3nc4sccn4c32)cc1C (centres undefined)
cytotoxicity at 10 µM: -2.19%

Cc1ccc(C)c(NC(=O)c2coc(C)n2)c1
cytotoxicity at 10 µM: -5.97%

CCCc1cc(C(=O)NC(C)c2ccccc2)n(C)n1 (centres undefined)
cytotoxicity at 10 µM: -4.45%

CC(C)n1nccc1CN1Cc2nccn2CC1c1ccccc1 (centres undefined)
cytotoxicity at 10 µM: 5.38%

CC(C)(C)c1ccc(S(=O)(=O)CCN2CCNC(=O)CC2)cc1
cytotoxicity at 10 µM: -5.41%

O=C(NCc1ccc(N2CCSCC2)cc1)NCc1cc[nH]n1
cytotoxicity at 10 µM: -0.645%

O=C(NCCCNc1ccc(C(F)(F)F)cn1)c1ccc(F)cc1F
cytotoxicity at 10 µM: 3.61%

O=C(c1ccc2c(c1)OCCCO2)N1CCCC(n2cccn2)C1 (centres undefined)
cytotoxicity at 10 µM: -15.6%

CC(C)[C@@H]1CN(C(=O)C2(c3ccccc3)CCN(C)CC2)C[C@H]1C(=O)O
cytotoxicity at 10 µM: 8.73%

CCOC1COC2(CCN(c3cccc(C)n3)CC2)C1 (centres undefined)
cytotoxicity at 10 µM: -2.16%

Cn1ncc(N2CCOCC2)c(Cl)c1=O
cytotoxicity at 10 µM: -13.8%

CCN(CC)Cc1ccccc1NC(=O)N(C)Cc1ccccc1O
cytotoxicity at 10 µM: -1.57%

CCCc1noc(C2CC(=O)N(C(C)(C)C)C2)n1 (centres undefined)
cytotoxicity at 10 µM: 0.0198%

Cc1c(NC(=O)N(C)CCCc2cnn(C)c2)cnn1C
cytotoxicity at 10 µM: -1.23%

CC1(C)CN(C(=O)c2cnc(CN3CCCC3)s2)CC[C@]1(C)O
cytotoxicity at 10 µM: -15.1%

Cc1cccc(NC(=O)Cn2nc3ccccn3c2=O)c1C
cytotoxicity at 10 µM: -13.4%

Cn1ncc2c(=O)[nH]c(CN3CCCC3CCc3ccccc3)nc21 (centres undefined)
cytotoxicity at 10 µM: -8.21%

NC(=O)C(Cc1ccccc1)NS(=O)(=O)Cc1ccccc1Cl (centres undefined)
cytotoxicity at 10 µM: 7.56%

O=C1CCCN1CCN1CCCCC1Cn1cncn1 (centres undefined)
cytotoxicity at 10 µM: -0.225%

O=C([C@@H]1C[C@@H]2CCN(C3CCOCC3)C[C@@H]2O1)N1CCCC1
cytotoxicity at 10 µM: 6.81%

COc1cccc([C@H]2CN(C(=O)c3ccccc3)[C@@H]3CCCN[C@H]23)c1
cytotoxicity at 10 µM: -25.9%

CC(Oc1cccc(Cl)c1)C(=O)Nc1cnn(CCN(C)C)c1 (centres undefined)
cytotoxicity at 10 µM: -12.5%

CC(C)CC1SCC(=O)Nc2c1cnn2C(C)C (centres undefined)
cytotoxicity at 10 µM: 1.11%

CC(C)Sc1ccc(C(C)NC(=O)CNS(C)(=O)=O)cc1 (centres undefined)
cytotoxicity at 10 µM: 3.92%

COc1cccc(OCc2cc(C(=O)N3CC(O)C3)n[nH]2)c1
cytotoxicity at 10 µM: 2.81%

CC(C)CN1CCC(NCCNc2cccnc2)CC1
cytotoxicity at 10 µM: -5.25%

O=C(NCc1cccnc1N1CCCC(O)C1)c1ccsc1 (centres undefined)
cytotoxicity at 10 µM: 14.3%

CCNC(=O)CN(CC)S(=O)(=O)c1c(Br)cc2[nH]c(=O)oc2c1Cl
cytotoxicity at 10 µM: 9.69%

COC(C)C(=O)NS(=O)(=O)c1cccc2cc(C)cnc12 (centres undefined)
cytotoxicity at 10 µM: -6.55%

CS(=O)(=O)N1CCC(c2nnc3ccc(C(=O)N4CCCC4)cn23)C1 (centres undefined)
cytotoxicity at 10 µM: 1.47%

CC(=O)N1CCC(c2cc(Nc3ncccn3)nc(C)n2)C1 (centres undefined)
cytotoxicity at 10 µM: -27.7%

CN1CC(C(=O)NCCc2ccc(Br)cc2F)CC1=O (centres undefined)
cytotoxicity at 10 µM: 2.43%

CCNC(=O)NCc1nn(CCN2CCCC2)c(=O)c2ccccc12
cytotoxicity at 10 µM: -3.85%

O=C(Cc1ccccn1)N1CCc2c(O)nc(-c3cnccn3)nc2C1
cytotoxicity at 10 µM: -27%

COc1ccccc1OCC(=O)NCC(C)(O)c1ccccc1 (centres undefined)
cytotoxicity at 10 µM: -5.37%

O=C(c1ccc2c(c1)CCCC2)N1CCN(c2cnccn2)CC1
cytotoxicity at 10 µM: -1.95%

CCNC(=O)NC(=O)CNC(C)(C)c1ccc2c(c1)OCO2
cytotoxicity at 10 µM: -8.58%

Cc1ccc(NCc2ccco2)cc1N1CCOC1=O
cytotoxicity at 10 µM: -10.6%

O=C(NS(=O)(=O)c1ccc(F)c(F)c1)c1cscn1
cytotoxicity at 10 µM: -5.64%

COC(=O)C(CNC(=O)Nc1nncs1)Cc1ccc(F)cc1 (centres undefined)
cytotoxicity at 10 µM: 0.571%

CSCCN1CCC(NC(=O)OC(C)(C)C)CC1
cytotoxicity at 10 µM: 12.3%

Cn1nccc1-c1ccc2nc(C3CCN(CCO)CC3)nn2c1
cytotoxicity at 10 µM: -14.1%

O=C(C[S+]([O-])c1ccc(F)c(F)c1)NCc1cc(F)cc(F)c1 (centres undefined)
cytotoxicity at 10 µM: 5.58%

CCc1cc(C(F)(F)F)c2c(C3CCN(C(=O)COC)CC3)noc2n1
cytotoxicity at 10 µM: 14%

Cc1nc(C2CCCNC2)cc(N(Cc2nccn2C)C2CC2)n1 (centres undefined)
cytotoxicity at 10 µM: -3.42%

CCN1C(=O)CCC12CCC(NC(=O)c1cnccn1)CC2 (centres undefined)
cytotoxicity at 10 µM: -2.42%

Cc1cnn(CCC(=O)N2CCN(c3ccc(C#N)cn3)CC2)c1
cytotoxicity at 10 µM: -0.417%

CNC(=O)c1cnc2n1CCN(C(=O)Cc1ccccn1)C2
cytotoxicity at 10 µM: 6.68%

Cc1ccc(-c2ncc(CNc3cnccc3CO)s2)o1
cytotoxicity at 10 µM: -10.9%

O=C(CC[C@@H]1CCCN2CCCC[C@H]12)N1CCC(c2nnc[nH]2)CC1
cytotoxicity at 10 µM: 2.61%

O=C(c1ccoc1)N1CC[C@@H]2O[C@@H](COCc3ccccn3)CC[C@@H]21
cytotoxicity at 10 µM: -71.1%

Cn1ccnc1CN1CCN(CC2CC2)[C@@H]2CS(=O)(=O)C[C@@H]21
cytotoxicity at 10 µM: 1.02%

c1ccc(-c2nc(CNC3CCc4ncnn4C3)co2)cc1 (centres undefined)
cytotoxicity at 10 µM: -8.6%

Cc1ccccc1CCC(=O)N1CCc2ncnc(NCCO)c2CC1
cytotoxicity at 10 µM: -21%

OC(CN(Cc1ccccc1)Cc1ccncc1)c1cccs1 (centres undefined)
cytotoxicity at 10 µM: -3.65%

CN(Cc1nnc2n1CCC2)S(=O)(=O)c1ccc(Br)cc1Cl
cytotoxicity at 10 µM: -6.08%

NC(=O)Cn1c(SCc2noc(-c3ccsc3)n2)nnc1C1CC1
cytotoxicity at 10 µM: 15.4%

Cc1nc(Cn2c3c(ccc2=O)CCN(CC2CCC2)CC3)cs1
cytotoxicity at 10 µM: 5.1%

N#Cc1cccc(C(=O)N2CC[C@H]3[C@H]2CCN3CC2CC2)c1
cytotoxicity at 10 µM: 3.03%

CC(C)N1CCCC2(CCN(C(=O)CCCn3ccnc3)C2)C1=O (centres undefined)
cytotoxicity at 10 µM: -6.43%

CN(C)c1cc2c(nn1)CCN(C(=O)C1CCCc3ccccc31)C2 (centres undefined)
cytotoxicity at 10 µM: -8.57%

O=C(NCCc1coc(-c2ccccc2)n1)NC1CC1
cytotoxicity at 10 µM: -18.5%

CC(=O)N1CCc2c(nc(N(C)C)nc2NC(C)Cc2cccs2)C1 (centres undefined)
cytotoxicity at 10 µM: -42.9%

CN(C)C(=O)c1nc(CN2CC(c3ccccc3)CC2=O)no1 (centres undefined)
cytotoxicity at 10 µM: 0.624%

Cc1ccc(-c2nnc(CN3CCCC(O)(CO)CC3)o2)n1C (centres undefined)
cytotoxicity at 10 µM: -2.4%

CN(C)S(=O)(=O)NCc1cccnc1Oc1ccc(F)c(F)c1
cytotoxicity at 10 µM: 3.05%

COC(=O)CNC(=O)CSCc1nc(O)c2cc(C(C)C)sc2n1
cytotoxicity at 10 µM: 7.72%

O=S(=O)(NCC1(O)CCOCC1)c1c(F)cccc1F
cytotoxicity at 10 µM: -4.97%

CNC(=O)[C@H]1CO[C@H]2CCN(Cc3ccc4ccccc4n3)C[C@H]2C1
cytotoxicity at 10 µM: 8.05%

CC(=O)N(Cc1ncc(C(C)C)o1)C1CCN(Cc2cc(C)no2)C1 (centres undefined)
cytotoxicity at 10 µM: -5.89%

O=C(c1cn(CC(=O)N2CCCC2)c2ccccc12)C1CC1
cytotoxicity at 10 µM: 14.2%

CCC(C#N)NC(=O)CCCOc1cccc(C(C)=O)c1 (centres undefined)
cytotoxicity at 10 µM: -35.1%

Cc1ccccc1OCn1ccc(C(=O)NCCN2CCOCC2)n1
cytotoxicity at 10 µM: 8.02%

CC(C)CNC(=O)c1nn(C)c(NC(=O)Cc2ccccc2)c1F
cytotoxicity at 10 µM: -3.22%

CS(=O)(=O)NC1CCN(C(=O)NCc2cccnc2)CC1
cytotoxicity at 10 µM: 0.796%

CN1CCN(C(=O)c2cc3sccc3n2Cc2ccccc2Cl)CC1
cytotoxicity at 10 µM: 2.3%

CN(C)C(=O)COCc1nn(C)c2c1CCN(Cc1ccco1)C2
cytotoxicity at 10 µM: -131%

Cc1cc(C)c2nc(CN3CCCC(c4cc[nH]n4)C3)cc(O)c2c1 (centres undefined)
cytotoxicity at 10 µM: -3.97%

O=C(NCC1CCCO1)c1nc2c(s1)CCCN2c1ncccn1 (centres undefined)
cytotoxicity at 10 µM: -5.17%

Cc1ccoc1C(=O)N1CC[C@H]2C[C@H](c3nnc(C4CC4)o3)O[C@@H]2C1
cytotoxicity at 10 µM: -105%

COc1cccc(CN2CCC(c3nccn3C(C)C)CC2)c1
cytotoxicity at 10 µM: -8.37%

CC1CCCN(Cc2c(C3CC3)[nH]c3ncccc23)C1 (centres undefined)
cytotoxicity at 10 µM: -34.1%

CN(C)C[C@]12COC[C@H]1CN(Cc1ccc3c(c1)OCO3)C2
cytotoxicity at 10 µM: -123%

CC(C)CN1C(=O)CC[C@H]2CN(Cc3ncc[nH]3)CC[C@H]21
cytotoxicity at 10 µM: -3.25%

COc1ccc(OCc2sc(C3(O)CCCNCC3)nc2C)cc1 (centres undefined)
cytotoxicity at 10 µM: -3.66%

COCCC(=O)Nc1nc2c(OC)cc(F)cc2s1
cytotoxicity at 10 µM: -0.327%

CN(C)C(=O)COc1ccccc1CNC1CCc2ncnn2C1 (centres undefined)
cytotoxicity at 10 µM: 5.38%

O=C1NCC2(CCCN(C(=O)c3c[nH]nc3-c3cccs3)C2)O1 (centres undefined)
cytotoxicity at 10 µM: 8.32%

CN(C)C(=O)N1CC(C(=O)NCC2CC2)C2(CCOCC2)C1 (centres undefined)
cytotoxicity at 10 µM: -95.1%

Cc1ccc(CN2C[C@@H]3C[C@H](C(=O)NCc4cccnc4)[C@H](C2)O3)o1
cytotoxicity at 10 µM: 3.82%

O=C(NCc1cc[nH]n1)N1CCCC(N2CCCC2)C1 (centres undefined)
cytotoxicity at 10 µM: -3.18%

O=C1[C@H]2CN(CC3CC3)C[C@H]2CN1Cc1cccc(F)c1
cytotoxicity at 10 µM: 5.56%

CCc1nccn1C1CCCN(C(=O)Cc2cn3ccccc3n2)C1 (centres undefined)
cytotoxicity at 10 µM: -2.72%

O=C(c1ccccn1)N1CCC2(CC1)C(=O)Nc1ccccc12
cytotoxicity at 10 µM: -145%

O=C(NCC1CC1)C1CCC2(CCN(C(=O)c3cccnc3)CC2)O1 (centres undefined)
cytotoxicity at 10 µM: 3.59%

Cc1cccnc1CN(C)C(C(=O)O)c1ccc(-c2ccn[nH]2)cc1 (centres undefined)
cytotoxicity at 10 µM: 12.2%

CS(=O)(=O)N1CCOCC2(CCN(C(=O)c3cccnc3)CC2)C1
cytotoxicity at 10 µM: -10.1%

CCn1cc(CN2C[C@@H]3CCCN3C[C@H]2CCSC)c(C)n1
cytotoxicity at 10 µM: -15.3%

COc1cccc(-c2nc(C)c(C(=O)N[C@@H](CCSC)C(=O)O)s2)c1
cytotoxicity at 10 µM: -1.64%

Cc1nc(C(C)C)sc1C(C)N(C)C(=O)c1ccc(=O)n(C)n1 (centres undefined)
cytotoxicity at 10 µM: -1.94%

Source: ChEMBL document CHEMBL4513216, “Probing the Open Global Health Chemical Diversity Library for Multistage-Active Starting Points for Next-Generation Antimalarials” (ACS Infect Dis, 2020)
